ChEMBL document CHEMBL5058577, “EUbOPEN Chemogenomics Library 2 (Multiplex)” (2022)

Test system: HEK-293T
Test: Multiplex assay against HEK293T
Type: toxicity, cell-based
Settings: human
Summary of the method: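 Live cells were stained at seeding with Hoechst33342, BioTracker Green Microtubule Cytoskeleton Dye, MitoTracker Red and Annexin V Alexa Fluor 680. Following compound addition, they were imaged on a CQ1 microscope at 37°C and 5% CO2 and gated by CellPathfinder machine learning into Hoechst high-intensity objects or normal cells, with normal cells split into healthy, pyknosed or fragmented nuclei and pyknosed cells into mitotic or apoptotic. Tubulin, mitochondrial-mass and membrane-permeability phenotypes are per cents of healthy-nucleus cells.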

[1] = 12 h, 1 µM, compound concentration 1 uM, replicate 1
[2] = 12 h, 1 µM, compound concentration 1 uM, replicate 2
[3] = 12 h, 10 µM, compound concentration 10 uM, replicate 1
[4] = 12 h, 10 µM, compound concentration 10 uM, replicate 2
[5] = 24 h, 1 µM, compound concentration 1 uM, replicate 1
[6] = 24 h, 1 µM, compound concentration 1 uM, replicate 2
[7] = 24 h, 10 µM, compound concentration 10 uM, replicate 1
[8] = 24 h, 10 µM, compound concentration 10 uM, replicate 2
[9] = 48 h, 1 µM, compound concentration 1 uM, replicate 1
[10] = 48 h, 1 µM, compound concentration 1 uM, replicate 2
[11] = 48 h, 10 µM, compound concentration 10 uM, replicate 1
[12] = 48 h, 10 µM, compound concentration 10 uM, replicate 2

Cc1cnc(-c2cc(N3CCN(C(=O)CCS(C)(=O)=O)CC3)ncc2Cl)c(C)c1
Population Apoptotic (%) [1]: 29% | Population Fragmented Nuclei (%) [1]: 6% | Population Healthy Nuclei (%) [1]: 76% | Population Hoechst High Intensity Objects (%) [1]: 4% | Population Membrane Permeable-Phenotype (%) [1]: 0% | Population Mitochondria Different-Phenotype (%) [1]: 50% | Population Mitotic Cells (%) [1]: 70% | Population Normal (%) [1]: 95% | Population Pyknosed Nuclei (%) [1]: 16% | Population Tubulin-Different-Phenotype (%) [1]: 33% | Total Cell Count [1]: 276 | Population Apoptotic (%) [2]: 42% | Population Healthy Nuclei (%) [2]: 75% | Population Hoechst High Intensity Objects (%) [2]: 9% | Population Mitochondria Different-Phenotype (%) [2]: 69% | Population Mitotic Cells (%) [2]: 57% | Population Normal (%) [2]: 90% | Population Pyknosed Nuclei (%) [2]: 17% | Population Tubulin-Different-Phenotype (%) [2]: 24% | Total Cell Count [2]: 294 | Population Apoptotic (%) [3]: 42% | Population Fragmented Nuclei (%) [3]: 7% | Population Healthy Nuclei (%) [3]: 82% | Population Hoechst High Intensity Objects (%) [3]: 10% | Population Membrane Permeable-Phenotype (%) [3]: 0% | Population Mitochondria Different-Phenotype (%) [3]: 47% | Population Mitotic Cells (%) [3]: 57% | Population Normal (%) [3]: 89% | Population Pyknosed Nuclei (%) [3]: 10% | Population Tubulin-Different-Phenotype (%) [3]: 40% | Total Cell Count [3]: 409 | Population Apoptotic (%) [4]: 45% | Population Healthy Nuclei (%) [4]: 75% | Population Hoechst High Intensity Objects (%) [4]: 7% | Population Mitochondria Different-Phenotype (%) [4]: 70% | Population Mitotic Cells (%) [4]: 54% | Population Normal (%) [4]: 92% | Population Pyknosed Nuclei (%) [4]: 17% | Population Tubulin-Different-Phenotype (%) [4]: 39% | Total Cell Count [4]: 288 | Population Apoptotic (%) [5]: 36% | Population Fragmented Nuclei (%) [5]: 8% | Population Healthy Nuclei (%) [5]: 78% | Population Hoechst High Intensity Objects (%) [5]: 2% | Population Membrane Permeable-Phenotype (%) [5]: 1% | Population Mitochondria Different-Phenotype (%) [5]: 30% | Population Mitotic Cells (%) [5]: 63% | Population Normal (%) [5]: 97% | Population Pyknosed Nuclei (%) [5]: 12% | Population Tubulin-Different-Phenotype (%) [5]: 21% | Total Cell Count [5]: 368 | Population Apoptotic (%) [6]: 40% | Population Fragmented Nuclei (%) [6]: 7% | Population Healthy Nuclei (%) [6]: 83% | Population Hoechst High Intensity Objects (%) [6]: 6% | Population Membrane Permeable-Phenotype (%) [6]: 0% | Population Mitochondria Different-Phenotype (%) [6]: 36% | Population Mitotic Cells (%) [6]: 60% | Population Normal (%) [6]: 93% | Population Pyknosed Nuclei (%) [6]: 9% | Population Tubulin-Different-Phenotype (%) [6]: 13% | Total Cell Count [6]: 413 | Population Apoptotic (%) [7]: 33% | Population Fragmented Nuclei (%) [7]: 15% | Population Healthy Nuclei (%) [7]: 76% | Population Hoechst High Intensity Objects (%) [7]: 5% | Population Membrane Permeable-Phenotype (%) [7]: 0% | Population Mitochondria Different-Phenotype (%) [7]: 29% | Population Mitotic Cells (%) [7]: 66% | Population Normal (%) [7]: 94% | Population Pyknosed Nuclei (%) [7]: 8% | Population Tubulin-Different-Phenotype (%) [7]: 31% | Total Cell Count [7]: 550 | Population Apoptotic (%) [8]: 51% | Population Fragmented Nuclei (%) [8]: 7% | Population Healthy Nuclei (%) [8]: 80% | Population Mitochondria Different-Phenotype (%) [8]: 47% | Population Mitotic Cells (%) [8]: 48% | Population Pyknosed Nuclei (%) [8]: 12% | Population Tubulin-Different-Phenotype (%) [8]: 22% | Total Cell Count [8]: 392 | Population Apoptotic (%) [9]: 27% | Population Fragmented Nuclei (%) [9]: 17% | Population Healthy Nuclei (%) [9]: 76% | Population Hoechst High Intensity Objects (%) [9]: 1% | Population Membrane Permeable-Phenotype (%) [9]: 1% | Population Mitochondria Different-Phenotype (%) [9]: 17% | Population Mitotic Cells (%) [9]: 72% | Population Normal (%) [9]: 98% | Population Pyknosed Nuclei (%) [9]: 6% | Population Tubulin-Different-Phenotype (%) [9]: 10% | Total Cell Count [9]: 718 | Population Apoptotic (%) [10]: 34% | Population Fragmented Nuclei (%) [10]: 14% | Population Healthy Nuclei (%) [10]: 78% | Population Hoechst High Intensity Objects (%) [10]: 2% | Population Membrane Permeable-Phenotype (%) [10]: 0% | Population Mitochondria Different-Phenotype (%) [10]: 22% | Population Mitotic Cells (%) [10]: 65% | Population Normal (%) [10]: 97% | Population Tubulin-Different-Phenotype (%) [10]: 6% | Total Cell Count [10]: 595 | Population Apoptotic (%) [11]: 25% | Population Fragmented Nuclei (%) [11]: 14% | Population Healthy Nuclei (%) [11]: 78% | Population Hoechst High Intensity Objects (%) [11]: 4% | Population Membrane Permeable-Phenotype (%) [11]: 0% | Population Mitochondria Different-Phenotype (%) [11]: 23% | Population Mitotic Cells (%) [11]: 74% | Population Normal (%) [11]: 95% | Population Pyknosed Nuclei (%) [11]: 7% | Population Tubulin-Different-Phenotype (%) [11]: 17% | Total Cell Count [11]: 753 | Population Apoptotic (%) [12]: 36% | Population Healthy Nuclei (%) [12]: 77% | Population Hoechst High Intensity Objects (%) [12]: 3% | Population Mitochondria Different-Phenotype (%) [12]: 32% | Population Mitotic Cells (%) [12]: 63% | Population Normal (%) [12]: 96% | Population Pyknosed Nuclei (%) [12]: 8% | Population Tubulin-Different-Phenotype (%) [12]: 15% | Total Cell Count [12]: 576
